In test [1] the test system is Rattus norvegicus. Kind of test: Effect of compound administered 60 min before the test in the forced swimming test in Rat (8 rats per group) at 30 mg/kg. It counts as functional. In a few lines: (§1)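 Male Wistar rats, n=8/group; forced swim per Porsolt: 15 min pretest in cylinders with 15 cm water at 25 °C, retest 24 h later; total immobility over 5 min. Drug ip 60 min before test; imipramine in saline, test compound suspended in 1% Tween 80; Dunnett test vs vehicle.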

Test [2] relates to Rattus norvegicus. Put plainly: Effect of compound administered 60 min before the test in the forced swimming test in Rat (8 rats per group) at 20 mg/kg. Type of test: functional. The procedure, abridged: as §1
Test [3] relates to Rattus norvegicus. Put plainly: Effect of compound administered 60 min before the test in the forced swimming test in Rat (8 rats per group) at 40 mg/kg. It counts as functional. The procedure, abridged:
as §1

Test [4] relates to Rattus norvegicus. Kind of test: Effect of Compound administered 60 min before the test in the conflict drinking test in rat (n = 8 rats/group) at 5 mg/kg. It counts as functional. In a few lines: (§2)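 Male Wistar rats (250-300 g), compound suspended in 1% aqueous Tween 80, given ip (2 mL/kg) 60 min before test. Rats adapted 10 min to chamber, water-deprived 24 h, readapted 10 min with bottle, 30 min home-cage drinking, deprived another 24 h. After 30 s free drinking, licks punished by 0.5 mA shock; shocks accepted in 5 min counted. n=8/group; ANOVA with Dunnett test.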

Test [5] concerns Rattus norvegicus. Put plainly: Effect of Compound administered 60 min before the test in the conflict drinking test in rat (n = 8 rats/group) at 2.5 mg/kg. It counts as functional. In a few lines:
as §2

Test [6] has as its target T1, 5-hydroxytryptamine receptor 1A (Mus musculus) (UniProt Q64264).
T1 sequence (whole entry): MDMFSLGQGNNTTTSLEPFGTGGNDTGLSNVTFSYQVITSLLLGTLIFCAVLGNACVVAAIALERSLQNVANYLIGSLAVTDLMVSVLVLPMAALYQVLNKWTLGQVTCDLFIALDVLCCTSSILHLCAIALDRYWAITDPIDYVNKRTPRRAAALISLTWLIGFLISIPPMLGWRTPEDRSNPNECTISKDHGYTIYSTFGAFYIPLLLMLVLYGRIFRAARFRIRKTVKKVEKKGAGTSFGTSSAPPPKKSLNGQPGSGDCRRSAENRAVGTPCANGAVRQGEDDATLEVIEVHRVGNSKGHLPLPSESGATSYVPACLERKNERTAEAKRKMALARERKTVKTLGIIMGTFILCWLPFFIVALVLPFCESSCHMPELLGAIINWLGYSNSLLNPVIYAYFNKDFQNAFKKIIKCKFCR
Kind of test: Compound was tested for hypothermia with the activation of presynaptic 5-HT1A receptor agonist (8-OH-DPAT) in mice; Antagonist. Type of test: functional. The following applies: filed as antagonist.

In test [7] the target is T2, 5-hydroxytryptamine receptor 1A (Rattus norvegicus, UniProt P19327).
T2 sequence (P19327 whole entry): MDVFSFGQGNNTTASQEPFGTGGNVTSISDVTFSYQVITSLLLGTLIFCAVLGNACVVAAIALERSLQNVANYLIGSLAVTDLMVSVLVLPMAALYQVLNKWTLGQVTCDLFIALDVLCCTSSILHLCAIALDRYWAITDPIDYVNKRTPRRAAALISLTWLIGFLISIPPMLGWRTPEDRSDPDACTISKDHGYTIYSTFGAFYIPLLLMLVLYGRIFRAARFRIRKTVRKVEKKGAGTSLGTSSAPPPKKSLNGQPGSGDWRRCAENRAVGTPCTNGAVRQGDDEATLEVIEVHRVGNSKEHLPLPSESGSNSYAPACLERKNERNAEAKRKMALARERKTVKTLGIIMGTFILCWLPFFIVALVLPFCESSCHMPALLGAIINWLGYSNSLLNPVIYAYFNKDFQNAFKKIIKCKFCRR
Put plainly: Ability to bind to central serotonin 5-hydroxytryptamine 1A receptor in vitro in hippocampus of the rat brain using [3H]8-OH-DPAT radioligand. It counts as tissue-based. In a few lines:
(§3)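 Competition binding in rat brain tissue: hippocampus with [3H]-8-OH-DPAT (5-HT1A); cortex with [3H]-ketanserin (5-HT2A) or [3H]-prazosin (α1). Ki from at least three experiments using 10–14 concentrations (10⁻¹⁰–10⁻⁵ M), each in triplicate.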

The species entered for the next test is Mus musculus. Put plainly: Ability to inhibit 8-OH-DPAT-induced hypothermia was taken as a measure of presynaptic antagonistic activity; Antagonist. Type of test: functional, organism-based. The following applies: filed as antagonist.
For test [8], the target named is 5-hydroxytryptamine receptor 2A (Rattus norvegicus, UniProt P14842). Put plainly: Ability to bind to central serotonin 5-hydroxytryptamine 2A receptor in vitro in cortex of the rat brain using [3H]ketanserin radioligand. It counts as tissue-based. In a few lines: as §3
The target of test [9] is T1, 5-hydroxytryptamine receptor 1A (Mus musculus). Kind of test: The hypothermia produced in mice was regarded as a measure of presynaptic 5-HT1A receptor agonistic activity; Agonist. It counts as functional. The following applies: filed as agonist.
Test [10] has as its system Rattus norvegicus. Put plainly: Effect of compound administered 60 min before the test in the forced swimming test in Rat (8 rats per group) at 5 mg/kg. It counts as functional. The procedure, abridged: as §1
Test [11] concerns Rattus norvegicus. Kind of test: Effect of compound administered 60 min before the test in the forced swimming test in Rat (8 rats per group) at 10 mg/kg. Type of test: functional. The procedure, abridged:
as §1

The target of test [12] is T3, Adrenergic receptor alpha-1 (Rattus norvegicus, UniProt P15823+P23944+P43140).
T3 sequence (P15823 whole entry): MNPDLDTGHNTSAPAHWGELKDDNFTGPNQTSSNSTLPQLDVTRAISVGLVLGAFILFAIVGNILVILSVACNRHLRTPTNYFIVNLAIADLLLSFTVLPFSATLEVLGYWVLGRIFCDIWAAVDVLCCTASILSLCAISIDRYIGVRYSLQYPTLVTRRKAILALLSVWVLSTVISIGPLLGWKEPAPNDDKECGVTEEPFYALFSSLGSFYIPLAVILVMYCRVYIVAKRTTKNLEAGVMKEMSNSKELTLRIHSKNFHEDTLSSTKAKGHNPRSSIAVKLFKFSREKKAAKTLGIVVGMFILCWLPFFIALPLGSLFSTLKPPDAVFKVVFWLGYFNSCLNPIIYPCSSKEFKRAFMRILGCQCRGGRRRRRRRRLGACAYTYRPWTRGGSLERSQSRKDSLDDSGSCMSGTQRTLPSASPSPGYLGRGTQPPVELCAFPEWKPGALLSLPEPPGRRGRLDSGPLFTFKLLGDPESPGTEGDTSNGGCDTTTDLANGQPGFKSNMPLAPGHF
T3 sequence (P23944 whole entry): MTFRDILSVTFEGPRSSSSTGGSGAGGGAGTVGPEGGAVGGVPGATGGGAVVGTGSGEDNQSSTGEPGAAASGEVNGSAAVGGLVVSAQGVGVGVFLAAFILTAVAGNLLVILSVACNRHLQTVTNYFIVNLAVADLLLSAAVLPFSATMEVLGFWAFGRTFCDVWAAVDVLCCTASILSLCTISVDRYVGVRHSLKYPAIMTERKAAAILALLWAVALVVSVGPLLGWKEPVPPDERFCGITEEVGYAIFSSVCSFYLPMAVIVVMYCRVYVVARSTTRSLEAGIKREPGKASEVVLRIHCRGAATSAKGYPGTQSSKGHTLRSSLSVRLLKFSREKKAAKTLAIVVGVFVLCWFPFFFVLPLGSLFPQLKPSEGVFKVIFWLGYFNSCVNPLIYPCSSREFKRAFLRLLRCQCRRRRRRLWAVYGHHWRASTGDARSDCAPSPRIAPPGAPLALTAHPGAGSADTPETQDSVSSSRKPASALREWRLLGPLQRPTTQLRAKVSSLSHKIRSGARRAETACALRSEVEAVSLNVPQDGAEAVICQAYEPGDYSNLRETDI
T3 sequence (P43140 whole entry): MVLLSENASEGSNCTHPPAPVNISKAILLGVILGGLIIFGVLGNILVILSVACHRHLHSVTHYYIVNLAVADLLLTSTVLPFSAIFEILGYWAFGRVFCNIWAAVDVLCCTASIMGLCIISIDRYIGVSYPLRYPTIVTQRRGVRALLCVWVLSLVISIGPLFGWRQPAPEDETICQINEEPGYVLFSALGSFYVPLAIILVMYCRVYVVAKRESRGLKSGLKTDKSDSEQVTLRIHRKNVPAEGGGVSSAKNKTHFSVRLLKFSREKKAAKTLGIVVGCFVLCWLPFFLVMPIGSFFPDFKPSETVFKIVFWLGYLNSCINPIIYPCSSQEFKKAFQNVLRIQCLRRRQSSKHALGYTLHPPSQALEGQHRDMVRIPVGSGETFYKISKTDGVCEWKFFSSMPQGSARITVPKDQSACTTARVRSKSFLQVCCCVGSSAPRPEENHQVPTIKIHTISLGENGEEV
Put plainly: Ability to bind to alpha-1 adrenergic receptor in vitro in cortex of the rat brain using [3H]prazosin radioligand. Type of test: tissue-based. In a few lines: as §3

The target of the next test is D(2) dopamine receptor (Rattus norvegicus, UniProt P61169). Put plainly: Ability to bind to Dopamine receptor D2 in vitro in rat sriatal membranes using [3H]spiperone radioligand. It counts as cell membranes. In a few lines:
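Rat striatal membranes with [3H]spiperone; ketanserin 50 nM in buffer to block 5-HT2A binding; nonspecific binding with (±)-butaclamol 5 μM; 50 mM potassium phosphate pH 7.4; 37 °C, 30 min; vacuum filtration onto glass fiber, scintillation counting. Ki via Cheng-Prusoff from ≥3 experiments, 10 concentrations in triplicate.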

Each structure is given as a SMILES string. “And” between values parts separate entries of the source, which are not always exact repeats. Identical values can stand only once.

This note sets out measurements from ChEMBL document CHEMBL1137076, “New arylpiperazine 5-HT(1A) receptor ligands containing the pyrimido[2,1-f]purine fragment: synthesis, in vitro, and in vivo pharmacological evaluation” (J Med Chem, 2004).

Sequence of 5-hydroxytryptamine receptor 2A (P14842 whole entry): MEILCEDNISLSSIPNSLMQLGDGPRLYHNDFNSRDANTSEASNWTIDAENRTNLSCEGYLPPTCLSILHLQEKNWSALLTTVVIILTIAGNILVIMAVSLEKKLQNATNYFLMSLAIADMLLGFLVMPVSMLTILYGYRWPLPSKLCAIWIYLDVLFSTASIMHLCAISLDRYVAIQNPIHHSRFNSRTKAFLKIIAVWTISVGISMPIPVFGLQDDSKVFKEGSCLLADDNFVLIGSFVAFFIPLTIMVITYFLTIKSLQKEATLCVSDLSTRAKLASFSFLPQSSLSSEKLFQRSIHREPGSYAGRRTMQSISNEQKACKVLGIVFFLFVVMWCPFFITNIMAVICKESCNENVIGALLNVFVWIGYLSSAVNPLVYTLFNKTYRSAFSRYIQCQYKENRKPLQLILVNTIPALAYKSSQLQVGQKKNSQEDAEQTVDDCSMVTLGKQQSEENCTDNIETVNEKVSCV
Sequence of D(2) dopamine receptor (P61169 whole entry): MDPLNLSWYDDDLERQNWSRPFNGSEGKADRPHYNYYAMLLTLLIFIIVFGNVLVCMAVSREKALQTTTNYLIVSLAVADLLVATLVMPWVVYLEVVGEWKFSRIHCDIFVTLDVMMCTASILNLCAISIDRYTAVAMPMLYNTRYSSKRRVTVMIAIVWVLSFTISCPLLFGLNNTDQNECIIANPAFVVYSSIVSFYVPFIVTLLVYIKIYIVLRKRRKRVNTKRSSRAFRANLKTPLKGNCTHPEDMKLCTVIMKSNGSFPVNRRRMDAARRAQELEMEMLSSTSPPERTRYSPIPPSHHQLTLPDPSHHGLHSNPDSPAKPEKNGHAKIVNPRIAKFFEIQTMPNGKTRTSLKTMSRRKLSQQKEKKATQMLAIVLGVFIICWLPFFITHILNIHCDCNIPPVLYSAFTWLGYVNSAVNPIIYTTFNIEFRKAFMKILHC

With `CN(C)CCCN1c2ccccc2CCc2ccccc21` [IMIPRAMINE], the Effect in the test with Rattus norvegicus [1] is listed as 63.3%; with Rattus norvegicus [2], 81.9%; in the test on Rattus norvegicus [3], 52.7%. Further, the Immobility time was found to be 120.4 s with Rattus norvegicus [1], 155 s with Rattus norvegicus [2] and 99.7 s in the test with Rattus norvegicus [3].
Regarding `CN1C(=O)CN=C(c2ccccc2)c2cc(Cl)ccc21` [DIAZEPAM], in the test with Rattus norvegicus [4], the Effect was determined as 533.8% and the “No. of shocks accepted/5 min” value stood at 41.1. Further, in the test with Rattus norvegicus [5], the Effect is 306.5% and 685.7%; the “No. of shocks accepted/5 min” value was 23.6 and 52.8.
For the molecule `Cn1c(=O)c2c(nc3nc(NCCN4CCN(c5ccccc5)CC4)ccn32)n(C)c1=O`, the Functional profile result (in [6]; in the test listed under Mus musculus) was “Antagonist” in each case. For the same molecule, the Ki was 0.0115 µM in test [7] and 0.326 µM in [8].
`Cn1c(=O)c2c(nc3nc(NCCCN4CCN(c5ccccc5)CC4)c(Br)cn32)n(C)c1=O`: in test [9], the Functional profile result was “Agonist”. Also, the Effect came to 73.1% in the test on Rattus norvegicus [10], 64.4% with Rattus norvegicus [11], 491.9% in the test on Rattus norvegicus [4] and 69.6% in the test with Rattus norvegicus [2]. For the same molecule, the Immobility time stood at 173.9 s with Rattus norvegicus [10], 153.1 s with Rattus norvegicus [11] and 165.6 s in the test with Rattus norvegicus [2]. Further, in the test on Rattus norvegicus [4], the “No. of shocks accepted/5 min” value was determined as 36.4. In addition, the inhibition constant Ki in [12] was 0.011 µM; on D(2) dopamine receptor it was 0.414 µM; in test [7], 0.011 µM; in [8], 0.297 µM.

Usually Ki stands for a measure of affinity in units of concentration, obtained from inhibition or displacement.
